ChEMBL document CHEMBL3853298, “Total synthesis and in vitro bioevaluation of clavaminols A, C, H & deacetyl clavaminol H as potential chemotherapeutic and antibiofilm agents” (Eur J Med Chem, 2016)
pIC50: −log10 of the molar value. Calls of active or inactive are those of the source.

What was measured:
[1] = Cytotoxicity against human SKOV3 cells assessed as cell growth inhibition by MTT assay; type: functional, cell-based; conditions: SK-OV-3
[2] = Cytotoxicity against human DU145 cells assessed as cell growth inhibition by MTT assay; type: functional, cell-based; conditions: DU-145
[3] = Cytotoxicity against human HeLa cells assessed as cell growth inhibition by MTT assay; type: functional, cell-based
[4] = Cytotoxicity against human MCF7 cells assessed as cell growth inhibition by MTT assay; type: functional, cell-based
Staphylococcus aureus [5] = assay: Antibacterial activity against Staphylococcus aureus MTCC 96 after 24 hrs by well diffusion method; type: functional; conditions: MTCC 96, 24 h
Summary of the method: (§1)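 Bacteria spread (0.1 mL suspension) on Mueller-Hinton agar; 6.0 mm wells loaded with compound over a 250 to 0.48 per-well dose range, methanol as negative control. Incubated 24 h at 37 °C. MIC taken as the lowest concentration still giving an inhibition zone. Duplicates, mean reported.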

Bacillus subtilis [6] = assay: Antibacterial activity against Bacillus subtilis MTCC 121 after 24 hrs by well diffusion method; type: functional; conditions: MTCC 121, 24 h; summary of the method: as §1
Micrococcus luteus [7] = assay: Antibacterial activity against Micrococcus luteus MTCC 2470 after 24 hrs by well diffusion method; type: functional; conditions: MTCC 2470, 24 h; summary of the method: as §1
Staphylococcus aureus [8] = assay: Antibacterial activity against Staphylococcus aureus MLS16 MTCC 2940 after 24 hrs by well diffusion method; type: functional; conditions: MLS16 MTCC 2940, 24 h; summary of the method: as §1
Raoultella planticola [9] = assay: Antibacterial activity against Klebsiella planticola MTCC 530 after 24 hrs by well diffusion method; type: functional; conditions: MTCC 530, 24 h; summary of the method: as §1
Escherichia coli [10] = assay: Antibacterial activity against Escherichia coli MTCC 739 after 24 hrs by well diffusion method; type: functional; conditions: MTCC 739, 24 h; summary of the method: as §1
Pseudomonas aeruginosa [11] = assay: Antibacterial activity against Pseudomonas aeruginosa MTCC 2453 after 24 hrs by well diffusion method; type: functional; conditions: MTCC 2453, 24 h; summary of the method: as §1
Candida albicans [12] = assay: Antifungal activity against Candida albicans MTCC 227 after 24 hrs by well diffusion method; type: functional; conditions: MTCC 227, 24 h
Summary of the method: (§2)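 Candida/Issatchenkia lawns (0.1 mL suspension) on Mueller-Hinton agar; 6.0 mm bored wells receive compound across a 250 to 0.48 per-well dose range, methanol as negative control. Plates kept 24 h at 30 °C. MIC is the lowest concentration producing a visible inhibition zone. Duplicate runs, mean values.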

Candida albicans [13] = assay: Antifungal activity against Candida albicans MTCC 183 after 24 hrs by well diffusion method; type: functional; conditions: MTCC 183, 24 h; summary of the method: as §2
Candida albicans [14] = assay: Antifungal activity against Candida albicans MTCC 854 after 24 hrs by well diffusion method; type: functional; conditions: MTCC 854, 24 h; summary of the method: as §2
Candida albicans [15] = assay: Antifungal activity against Candida albicans MTCC 1637 after 24 hrs by well diffusion method; type: functional; conditions: MTCC 1637, 24 h; summary of the method: as §2
Candida albicans [16] = assay: Antifungal activity against Candida albicans MTCC 3017 after 24 hrs by well diffusion method; type: functional; conditions: MTCC 3017, 24 h; summary of the method: as §2
Candida albicans [17] = assay: Antifungal activity against Candida albicans MTCC 3018 after 24 hrs by well diffusion method; type: functional; conditions: MTCC 3018, 24 h; summary of the method: as §2
Candida albicans [18] = assay: Antifungal activity against Candida albicans MTCC 3958 after 24 hrs by well diffusion method; type: functional; conditions: MTCC 3958, 24 h; summary of the method: as §2
Candida albicans [19] = assay: Antifungal activity against Candida albicans MTCC 4748 after 24 hrs by well diffusion method; type: functional; conditions: MTCC 4748, 24 h; summary of the method: as §2
Candida albicans [20] = assay: Antifungal activity against Candida albicans MTCC 7315 after 24 hrs by well diffusion method; type: functional; conditions: MTCC 7315, 24 h; summary of the method: as §2
[21] = Antifungal activity against Candida parapsilosis MTCC 1744 after 24 hrs by well diffusion method; type: functional; summary of the method: as §2
[Candida] aaseri [22] = Antifungal activity against Candida aaseri MTCC 1962 after 24 hrs by well diffusion method; type: functional; conditions: Yamadazyma aaseri, MTCC 1962, 24 h; summary of the method: as §2
[23] = Antifungal activity against Candida glabrata MTCC 3019 after 24 hrs by well diffusion method; type: functional; conditions: Nakaseomyces glabratus; summary of the method: as §2
[24] = Antifungal activity against Candida krusei MTCC 3020 after 24 hrs by well diffusion method; type: functional; conditions: Pichia kudriavzevii; summary of the method: as §2
Pichia sporocuriosa [25] = assay: Antifungal activity against Issatchenkia hanoiensis MTCC 4755 after 24 hrs by well diffusion method; type: functional; conditions: MTCC 4755, 24 h; summary of the method: as §2
Staphylococcus aureus [26] = assay: Bactericidal activity against Staphylococcus aureus MTCC 96 after 24 hrs; type: functional; conditions: MTCC 96, 24 h
Summary of the method: (§3)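 Broth macrodilution in Mueller Hinton broth, compound serially diluted from 150 down to 0. Overnight bacterial culture added to a final 1.5 × 10^8 CFU/mL (0.5 McFarland), 24 h at 37 °C. Suspension then subcultured onto Mueller Hinton agar for 24 h at 37 °C. MBC is the lowest concentration killing the strain. Duplicates.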

Bacillus subtilis [27] = assay: Bactericidal activity against Bacillus subtilis MTCC 121 after 24 hrs; type: functional; conditions: MTCC 121, 24 h; summary of the method: as §3
Staphylococcus aureus [28] = assay: Bactericidal activity against Staphylococcus aureus MLS16 MTCC 2940 after 24 hrs; type: functional; conditions: MLS16 MTCC 2940, 24 h; summary of the method: as §3
Micrococcus luteus [29] = assay: Bactericidal activity against Micrococcus luteus MTCC 2470 after 24 hrs; type: functional; conditions: MTCC 2470, 24 h; summary of the method: as §3
Raoultella planticola [30] = assay: Bactericidal activity against Klebsiella planticola MTCC 530 after 24 hrs; type: functional; conditions: MTCC 530, 24 h; summary of the method: as §3
Escherichia coli [31] = assay: Bactericidal activity against Escherichia coli MTCC 739 after 24 hrs; type: functional; conditions: MTCC 739, 24 h; summary of the method: as §3
Pseudomonas aeruginosa [32] = assay: Bactericidal activity against Pseudomonas aeruginosa MTCC 2453 after 24 hrs; type: functional; conditions: MTCC 2453, 24 h; summary of the method: as §3
Candida albicans [33] = assay: Fungicidal activity against Candida albicans MTCC 183 after 24 hrs; type: functional; conditions: MTCC 183, 24 h
Summary of the method: (§4)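 Candida grown overnight in Mueller Hinton broth. Compound serially diluted in the same broth from 150 to 0 and inoculated to a final 1.5 × 10^8 CFU/mL (0.5 McFarland), then 24 h at 37 °C. Tube contents plated onto Mueller Hinton agar for 24 h at 37 °C. MFC is the lowest concentration killing the yeast. Duplicates.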

Candida albicans [34] = assay: Fungicidal activity against Candida albicans MTCC 227 after 24 hrs; type: functional; conditions: MTCC 227, 24 h; summary of the method: as §4
Candida albicans [35] = assay: Fungicidal activity against Candida albicans MTCC 854 after 24 hrs; type: functional; conditions: MTCC 854, 24 h; summary of the method: as §4
Candida albicans [36] = assay: Fungicidal activity against Candida albicans MTCC 1637 after 24 hrs; type: functional; conditions: MTCC 1637, 24 h; summary of the method: as §4
Candida albicans [37] = assay: Fungicidal activity against Candida albicans MTCC 3017 after 24 hrs; type: functional; conditions: MTCC 3017, 24 h; summary of the method: as §4
Candida albicans [38] = assay: Fungicidal activity against Candida albicans MTCC 3018 after 24 hrs; type: functional; conditions: MTCC 3018, 24 h; summary of the method: as §4
Candida albicans [39] = assay: Fungicidal activity against Candida albicans MTCC 3958 after 24 hrs; type: functional; conditions: MTCC 3958, 24 h; summary of the method: as §4
Candida albicans [40] = assay: Fungicidal activity against Candida albicans MTCC 4748 after 24 hrs; type: functional; conditions: MTCC 4748, 24 h; summary of the method: as §4
Candida albicans [41] = assay: Fungicidal activity against Candida albicans MTCC 7315 after 24 hrs; type: functional; conditions: MTCC 7315, 24 h; summary of the method: as §4
Candida parapsilosis = assay: Fungicidal activity against Candida parapsilosis MTCC 1744 after 24 hrs; type: functional; conditions: Lodderomyces parapsilosis, MTCC 1744, 24 h
Summary of the method: (§5)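 Broth dilution in Mueller Hinton broth with serial compound concentrations from […]. Overnight Candida cultures added to a final 1.5 × 10^8 CFU/mL (0.5 McFarland). Incubated 24 h at 37 °C, then 10 µL of each tube plated on Mueller Hinton agar for 24 h at 37 °C. MFC taken as the lowest concentration that kills the strain. Run in duplicate.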

[Candida] aaseri [42] = Fungicidal activity against Candida aaseri MTCC 1962 after 24 hrs; type: functional; conditions: Yamadazyma aaseri, MTCC 1962, 24 h; summary of the method: as §4
Nakaseomyces glabratus = assay: Fungicidal activity against Candida glabrata MTCC 3019 after 24 hrs; type: functional; conditions: MTCC 3019, 24 h; summary of the method: as §4
Pichia kudriavzevii = assay: Fungicidal activity against Candida krusei MTCC 3020 after 24 hrs; type: functional; conditions: MTCC 3020, 24 h; summary of the method: as §5
Pichia sporocuriosa [43] = assay: Fungicidal activity against Issatchenkia hanoiensis MTCC 4755 after 24 hrs; type: functional; conditions: MTCC 4755, 24 h; summary of the method: as §5
Staphylococcus aureus [44] = assay: Antibiofilm activity against Staphylococcus aureus MTCC 96 incubated for 24 hrs under static condition by crystal violet staining-based assay; type: functional
Summary of the method: (§6)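 Strains grown overnight in tryptone soy broth with 0.5% glucose. Compound (250 to 0) mixed with inoculum at 5 × 10^5 CFU/mL in polystyrene microtiter plates. Non-adherent cells washed off with PBS; wells stained with 0.1% crystal violet, dye solubilised in 95% ethanol, absorbance read at 540 nm. IC50 for 50% biofilm inhibition taken from dose-response curves. Triplicates, mean ± S.D.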

Bacillus subtilis [45] = assay: Antibiofilm activity against Bacillus subtilis MTCC 121 incubated for 24 hrs under static condition by crystal violet staining-based assay; type: functional; summary of the method: as §6
Staphylococcus aureus [46] = assay: Antibiofilm activity against Staphylococcus aureus MLS16 MTCC 2940 incubated for 24 hrs under static condition by crystal violet staining-based assay; type: functional; summary of the method: as §6
Micrococcus luteus [47] = assay: Antibiofilm activity against Micrococcus luteus MTCC 2470 incubated for 24 hrs under static condition by crystal violet staining-based assay; type: functional; summary of the method: as §6
Raoultella planticola [48] = assay: Antibiofilm activity against Klebsiella planticola MTCC 530 incubated for 24 hrs under static condition by crystal violet staining-based assay; type: functional; summary of the method: as §6
Escherichia coli [49] = assay: Antibiofilm activity against Escherichia coli MTCC 739 incubated for 24 hrs under static condition by crystal violet staining-based assay; type: functional; summary of the method: as §6
Pseudomonas aeruginosa [50] = assay: Antibiofilm activity against Pseudomonas aeruginosa MTCC 2453 incubated for 24 hrs under static condition by crystal violet staining-based assay; type: functional; summary of the method: as §6
Micrococcus luteus [51] = assay: Induction of intracellular ROS accumulation in Micrococcus luteus MTCC 2470 sessile biofilm cells at 2 to 4 ug/ml after 24 hrs by DCFH-DA staining-based assay; type: functional, cell-based
Summary of the method: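 Intracellular ROS was measured in M. luteus MTCC 2470 biofilms grown in 24-well plates. Mature biofilms were treated and incubated 24 h at 30 °C together with […] DCFH-DA. Well contents were centrifuged at 5000 × g for 10 min. Fluorescence (ex 485/em 535 nm) was read separately for supernatant and for sessile cells resuspended in PBS. Triplicate, mean ± S.D.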

CCCCCCCCC[C@H](O)[C@@H](C)N [CLAVAMINOL A]
3.9 µg/mL: MIC (Staphylococcus aureus [8])
0.8 µg/mL: IC50 (Micrococcus luteus [47])
31.2 µg/mL: MIC (Candida albicans [12]) | MIC (Candida albicans [13]) | MIC (Candida albicans [15]) | MIC (Candida albicans [18]) | MIC (Candida albicans [19]) | MIC [21] | MIC (Pichia sporocuriosa [25]) | MFC (Candida albicans [34]) | MFC (Candida albicans [35]) | MFC (Candida albicans [37]) | MFC (Candida albicans [38]) | MFC (Candida albicans [41]) | MFC (Nakaseomyces glabratus)
3.6 µg/mL: INH (Pseudomonas aeruginosa [50])
8.6 µg/mL: IC50 (Raoultella planticola [48])
1.9 µg/mL: MIC (Micrococcus luteus [7])
4.90: pIC50 [1]
active: Activity (Micrococcus luteus [51])
62.5 µg/mL: MIC ([Candida] aaseri [22]) | MFC (Candida albicans [33]) | MFC (Candida albicans [36]) | MFC (Candida albicans [39]) | MFC (Candida albicans [40]) | MFC (Candida parapsilosis) | MFC ([Candida] aaseri [42]) | MFC (Pichia sporocuriosa [43])
4.3 µg/mL: IC50 (Bacillus subtilis [45])
15.6 µg/mL: MIC (Raoultella planticola [9]) | MIC (Candida albicans [14]) | MIC (Candida albicans [16]) | MIC (Candida albicans [17]) | MIC (Candida albicans [20]) | MIC [23] | MBC (Staphylococcus aureus [26]) | MBC (Bacillus subtilis [27]) | MBC (Raoultella planticola [30]) | MBC (Escherichia coli [31]) | MBC (Pseudomonas aeruginosa [32]) | MFC (Pichia kudriavzevii)
2.2 µg/mL: IC50 (Staphylococcus aureus [46])
4.74: pIC50 [4]
4.81: pIC50 [3]
5.2 µg/mL: INH (Escherichia coli [49])
4.2 µg/mL: IC50 (Staphylococcus aureus [44])
4.97: pIC50 [2]
7.8 µg/mL: MIC (Staphylococcus aureus [5]) | MIC (Bacillus subtilis [6]) | MIC (Escherichia coli [10]) | MIC (Pseudomonas aeruginosa [11]) | MIC [24] | MBC (Staphylococcus aureus [28]) | MBC (Micrococcus luteus [29])
